This is a sample that favours compounds with a hit; in the whole collection about 0.72% have one here.
bIAP inh = bovine intestinal alkaline phosphatase inhibitors, primary screen, selectivity assay for TNAP inhibitor project, biochemical, bovine IAP, CDP-star luminescence. alkaline phosphatase, intestinal [Bos taurus]. 190,000 tested, under 10 active. inhibition, % at 20 µM. purified bovine IAP, 30 min. AID 1019, 2008;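 active = over 50% inhibition of intestinal alkaline phosphatase at 20 µM in the single-dose screen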
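System: purified bovine intestinal alkaline phosphatase (IAP) enzyme; Input: IAP diluted 1/65,000,000 in the well; Measured by: CDP-star luminescence signal; Compound dosing: 20 µM single dose; Incubation: 30 min reaction at room temperature.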
bIAP activator = bovine intestinal alkaline phosphatase activators, primary screen, biochemical, bovine IAP, CDP-star luminescence; alkaline phosphatase, intestinal [Bos taurus]; purified bovine IAP, 30 min; stronger effect = higher value; fold of DMSO-control signal, blank-subtracted; activation factor at 20 µM; 200,000 tested, 0.17% active;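 active = activation factor of 2 or more at 20 µM, a signal rise over negative controls twice the positive control's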
hIAP activ = human IAP activators, primary screen, biochemical, luminescence, uHTS; 330,000 tested, 0.16% active; purified human IAP, CDP-Star luminescence, 30 min; stronger effect = higher value; 1 = vehicle-only enzyme, 0 = enzyme-free background; AID 2524, 2010; activation factor at 10 µM; Intestinal-type alkaline phosphatase (Homo sapiens), P09923;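 active = activation factor of the enzyme at least 2-fold when tested at 20 µM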
Target sequence (P09923 whole entry, looked up): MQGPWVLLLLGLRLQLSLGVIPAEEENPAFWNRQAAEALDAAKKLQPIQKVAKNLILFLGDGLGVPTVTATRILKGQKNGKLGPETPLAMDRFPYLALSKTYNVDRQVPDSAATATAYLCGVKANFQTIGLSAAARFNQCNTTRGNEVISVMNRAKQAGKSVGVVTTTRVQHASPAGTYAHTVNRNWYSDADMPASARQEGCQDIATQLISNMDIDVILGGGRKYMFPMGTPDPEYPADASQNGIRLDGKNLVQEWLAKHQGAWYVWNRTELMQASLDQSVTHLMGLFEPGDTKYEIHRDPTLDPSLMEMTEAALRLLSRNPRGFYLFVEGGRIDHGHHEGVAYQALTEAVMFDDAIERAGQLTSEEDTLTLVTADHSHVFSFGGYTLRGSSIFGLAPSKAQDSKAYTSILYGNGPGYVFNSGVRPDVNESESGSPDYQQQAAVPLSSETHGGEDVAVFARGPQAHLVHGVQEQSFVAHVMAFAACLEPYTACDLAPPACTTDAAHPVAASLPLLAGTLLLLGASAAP
hIAP block = human IAP inhibitors, primary screen, biochemical, luminescence, uHTS; Intestinal-type alkaline phosphatase (Homo sapiens), P09923; purified IAP, CDP-Star luminescence, 30 min; inhibition, % at 10 µM; 330,000 tested, 0.12% active;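 active = inhibition reaching a set limit with compound at 10 µM in the primary screen, cut at about 35% in these data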
mIAP block = inhibitors of mouse IAP, primary screen, biochemical, luminescence, uHTS. intestinal alkaline phosphatase [Mus musculus]. purified mouse IAP, CDP-Star luminescence, 30 min. inhibition, % at 10 µM. 330,000 tested, 0.2% active;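 active = inhibition of at least 40% at 10 µM in the primary screen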
mIAP act = activators of mouse IAP, primary screen, biochemical, luminescence, uHTS | intestinal alkaline phosphatase [Mus musculus] | activation factor at 10 µM | 330,000 tested, 0.24% active | muIAP, CDP-Star luminescence, 30 min; stronger effect = higher value; 1 = vehicle-only enzyme signal, 0 = enzyme-free wells | AID 2805, 2010;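 active = activation factor of at least 2 at 20 µM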
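also added = chemiluminescent substrate CDP-Star | test system = mouse IAP enzyme | signal = chemiluminescence readout | compound = DMSO-dissolved test compounds | incubation = 30 min at room temperature | benchmarks = DMSO wells, no-enzyme wells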
hIAP act conf = human IAP activators, confirmation, biochemical, luminescence, single concentration, uHTS hits; shares compounds with hIAP activ; purified IAP, CDP-Star luminescence, 30 min; stronger effect = lower value; activation (%Activity, negative = activation), % at 8.3 µM; 880 tested, 10% active;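 active = at least twofold enzyme activation in any of six single-dose repeats, which the averaged readout prints as negative percent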
A number is an active result; 0 = inactive; - = no result shown.

SMILES	bIAP inh	bIAP activator	hIAP activ	hIAP block	mIAP block	mIAP act	hIAP act conf
CCCCOc1ccc(C(=O)NCC(=O)NCCCn2nc(C)cc2C)cc1	-	-	0	0	0	0	-
CCN(C(=O)c1cccc(S(=O)(=O)N(C)C)c1)C12CC3CC(CC(C3)C1)C2	-	-	0	0	0	0	-
O=C(/C=C/c1ccc(O)c(O)c1)OCCc1ccccc1	-	-	0	0	0	0	-
Cc1cccc(NS(=O)(=O)c2ccc(C)c(NS(=O)(=O)c3cccs3)c2)c1	-	-	0	0	0	0	-
CSCC[C@H](NC(=O)c1cccc(S(=O)(=O)N2CCCCCC2)c1)c1nc2ccccc2[nH]1	-	-	0	0	0	0	-
Cc1cc(=O)[nH]c(SCC(=O)c2ccc(O)c(O)c2)n1	-	-	0	43	0	0	0
Cc1cc(S(=O)(=O)NCC(C)C)ccc1OCC(=O)NCc1ccco1	0	0	0	0	0	0	-
CC1CCCC/C1=N/Nc1ccc([N+](=O)[O-])cc1[N+](=O)[O-] (stereo not drawn)	-	0	0	37	0	0	0
Cc1nnc(NC(=O)CSc2n[nH]c(-c3ccccc3C)n2)s1	-	-	0	41	0	0	0
CC(C)(C)OC(=O)N1CCC(NC(=O)c2[nH]cnc2C(=O)Nc2ccon2)CC1	-	-	2.7	0	0	0	0
CCc1c(C(=O)NNC(=S)NCCc2ccccc2)csc1C	0	0	2.1	0	0	0	0
O=C(NC(=S)NNC(=O)c1ccccc1O)c1ccccc1	-	-	2.1	0	0	0	0
O=C(NCCS(=O)(=O)N1CCN(c2cccc(Cl)c2)CC1)c1cc(=O)c2ccccc2o1	-	-	0	38.6	0	0	0
CN(C)c1ccc(NC(=O)Nc2csc3ccccc23)cc1	-	-	0	0	0	0	0
CCCSc1nc(N)nc(-c2cccs2)c1C#N	0	0	0	0	0	0	-
COc1ccc(CC2CC(=O)N(c3ccc(C)cc3)C2=O)cc1 (stereo not drawn)	-	-	2.1	0	0	0	0
O=C(NNc1ncnc2c1cnn2-c1cccc(Cl)c1)c1ccco1	-	-	3.4	0	0	0	0
CC1CCC(NC(=O)CN2C(=O)C3CC=CCC3C2=O)CC1 (stereo not drawn)	-	-	0	0	0	0	-
COc1ccc(OC)c(NC(=O)c2cc(-c3cc(C)ccc3O)n[nH]2)c1	-	-	2.1	0	0	0	-42
CC(c1ccccc1)C(Cc1nc2ccccc2[nH]1)c1nc2ccccc2[nH]1 (stereo not drawn)	0	4.1	2.2	0	0	0	0
Cn1cccc1C(=O)NC(=O)CSc1nc2ccccc2s1	0	0	2.07	0	0	0	0
CN1C(=O)CSc2ccc(NC(=O)NCc3ccccc3)cc21	0	0	0	0	0	0	-
C[C@H](CO)N1C[C@H](C)[C@@H](CN(C)C(=O)Nc2ccc(C(F)(F)F)cc2)Oc2ccc(NC(=O)Nc3ccc(C(F)(F)F)cc3)cc2C1=O	-	-	0	0	0	0	-
O=C(NCC1CCCCC1)c1ccc(F)cc1Cl	-	-	0	45	0	0	0
COc1ccc(CCNC(=O)c2cc(-c3cc(C)cc(C)c3O)n[nH]2)cc1OC	-	-	0	0	0	0	-
COC(=O)c1ccc(Nc2c([N+](=O)[O-])ccc3nonc23)cc1	-	-	0	0	0	0	-
COc1cccc(CC(NC(C)=O)C(=O)NC2CCN(C(=O)NCc3ccccc3)CC2)c1 (stereo not drawn)	-	-	0	0	0	0	-
